Bioassay records deposited in PubChem by several laboratories.
Bfl-1 A1 inh = inhibitors of the anti-apoptotic protein A1, read as caspase activation; 330,000 tested, 0.066% active; AID 2462; caspase activation, % (test concentration not listed); MEF A1-2A-BIM cells, Caspase-Glo 3/7 luminescence, 3 h; percent of clofoctol response, vehicle zero;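 active means over half of replicate activation scores above 10%, or exactly half above 10 with the replicate mean above 10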
CHOP inh = blocks CHOP induction under ER stress. CHO-K1 CHOP-promoter luciferase, tunicamycin-induced, 15-18 h. inhibition, % at 10 µM. 220,000 tested, 3.8% active;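 active means compounds that reduced the stress-induced luciferase reporter signal by more than about 70% of percent inhibition, limit read from the data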
XBP1 UPR activ = activators of adaptive arm of unfolded protein response (XBP1) | 330,000 tested, 0.33% active | AID 463104 | CHO-XBP1 luciferase reporter, IRE1-XBP1 UPR activation, luminescence; percent of tunicamycin response, DMSO as zero | activation, % at 20 µM;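 active means versus positive control, 20 µM dose yields 30% or more activation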
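Material: CHO cell line with stable XBP1 luciferase reporter; schedule: 16-18 h cell attachment at 37 °C, then 6 h compound exposure; signal: glow luminescence from Steady-Glo reagent; medium: serum-containing F12 medium, 10% FBS; benchmarks: tunicamycin 10 µg/mL and vehicle-only wells; read-out: percent activation relative to tunicamycin reference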
UPR CHOP act = apoptotic UPR (CHOP) activation; CHO-CHOP luciferase reporter, luminescence; percent of tunicamycin response over DMSO baseline; activation, % at 10 µM; 330,000 tested, 0.34% active; AID 449763;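 active means at 10 µM dose, activation of 40% or more, normalized to positive control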
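Material: CHO-CHOP cells, stable luciferase reporter of PERK-eIF2a-CHOP signalling; quantity: 500 reporter cells seeded per well; buffer or medium: F12 medium containing 10% fetal bovine serum; compound: one dose, 10 µM in 0.5% DMSO; incubation: 6 h compound treatment, 37 °C; measured by: Steady-Glo luciferase luminescence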
CHOP UPR conf = confirmation of apoptotic unfolded protein response (CHOP) activators; shares compounds with UPR CHOP act; CHO-CHOP cells, CHOP-luciferase reporter luminescence; percent of tunicamycin response, DMSO as zero; activation, % at 10 µM; 1,000 tested, 64% active; AID 463112; in the data active means activation above about 33%
Numbers stand for hits; 0 = inactive; - = not tested or not shown. Shown is part of a subset that was picked to be rich in hits.

SMILES	Bfl-1 A1 inh	CHOP inh	XBP1 UPR activ	UPR CHOP act	CHOP UPR conf
Cc1ccc(S/C=C\C(=O)c2ccccc2)cc1	0	0	0	69.2	56.4
Cc1ccc2nc(-c3ccc(O)c(O)c3)cn2c1	0	-	0	155.4	61.0
COc1ccccc1Nc1nc(NCc2ccco2)c2ccccc2n1	0	0	0	0	-
Cc1ccc(C(C)C)c(OCC(=O)OCC(=O)NC2CC2)c1	0	-	0	0	-
Cc1cc(C)nc(Sc2ncnc(N)c2[N+](=O)[O-])n1	0	101.7	0	94.6	0
COc1ccc(C(=S)N2CCOCC2)cc1OC(=O)c1cc(OC)c(OC)c(OC)c1	0	-	0	0	-
CC1(C)CC(=O)C(=Cc2cn(-c3ccccc3)nc2-c2ccccc2)C(=O)C1	0	-	0	89	184
C=CCn1c(SCC(=O)c2ccc(O)c(O)c2)nnc1-c1cccc(Cl)c1	0	-	0	64.0	0
CC(C)=CCc1c(O)ccc2c1OC(c1ccc(O)c(O)c1)CC2=O (stereo not given)	0	0	0	68.7	0
O=C(CCCN1C(=O)S/C(=C\C=C\c2ccccc2)C1=O)Nc1ccc(O)cc1	0	-	0	63.9	0
COc1ccc(C(=O)Cn2c(C(=O)/C=C/c3ccccc3)nc3ccccc32)cc1	0	0	0	314	348
CC(NC(=O)CN(c1cccc(C(F)(F)F)c1)S(=O)(=O)c1ccc(Cl)c([N+](=O)[O-])c1)c1ccccc1 (stereo not given)	0	0	0	103.7	140.0
O=C(CCl)Nc1cc(S(=O)(=O)N2CCCCCC2)ccc1Cl	0	77.9	0	82.7	70.3
Cc1cn2nc(N)c3ccccc3c2n1	0	0	0	41.1	0
Cc1ccc(S(=O)(=O)c2ncccc2[N+](=O)[O-])cc1	0	-	0	0	-
O=C(COC(=O)c1cc(=O)[nH]c(=O)[nH]1)Nc1ccccc1F	0	-	0	0	-
Cc1cccc(S(=O)(=O)c2c(N)n(/N=C/c3ccccc3)c3nc4ccccc4nc23)c1	0	0	0	0	-
CCOC(=O)c1nn(-c2ccc(F)cc2)c(=O)cc1OCC(=O)Nc1ccc(F)c(F)c1	0	-	0	0	-
CC1OC23CCCCC2C(C#N)(C(=N)O3)C1(C#N)C#N (stereo not given)	0	0	0	0	-
O=C1Nc2ccccc2/C1=C\C(=O)c1ccccc1	0	-	0	98.3	236.9
COc1ccc(-n2nc3c(c2NC(=O)CCl)CSC3)cc1	0	-	0	49.4	0
S=C1SCN(Cc2ccccn2)CN1Cc1ccco1	0	0	0	101.5	50.1
Cc1ccccc1NC(=O)COC(=O)/C=C/c1cn(-c2ccccc2)nc1-c1cccnc1	0	0	0	0	-
Cc1cc(C(=O)COC(=O)c2cccnc2Cl)c(C)n1C	0	-	0	0	-
COc1ccc(/C=N/Nc2ncccc2[N+](=O)[O-])c(OC)c1	0	0	0	0	-
SMILES	Bfl-1 A1 inh	CHOP inh	XBP1 UPR activ	UPR CHOP act	CHOP UPR conf
CN(C)C/C=C/C(O)(c1ccccc1)c1ccccc1	0	0	0	0	-
O=C(C#Cc1cccc([N+](=O)[O-])c1)c1ccccc1	0	107.8	0	133.8	187.7
CC(=O)N(\C=C/C=C/C=C1\Sc2ccccc2C1=O)c1ccccc1	0	0	0	63.9	35.1
c1ccc(-c2nc(NCc3ccco3)c3ccccc3n2)nc1	0	0	0	67.1	0
CC(C)C(=O)N1CCN(c2ccc(NC(=O)c3ccc([N+](=O)[O-])o3)cc2Cl)CC1	-	0	-	-	-
Cn1ncc(SCc2ccccc2)c(Cl)c1=O	0	0	0	0	-
Cc1cc(OCC(=O)NNC(=O)c2cccnc2)cc(C)c1Cl	0	-	0	0	-
COc1ccc(OC)c(NC(=O)c2cc(S(=O)(=O)N3CCCC3)cn2C)c1	0	-	0	0	-
O=C(Cn1nc(C(=O)O)c2ccccc2c1=O)Nc1ccccc1C(F)(F)F	0	-	0	0	-
CCC(=O)c1ccc(N2CCN(C(=O)c3ccccc3F)CC2)c(F)c1	0	0	0	0	-
CCOc1cc(C2c3c(-c4ccccc4)n[nH]c3C(=O)N2c2ccc(C(=O)O)cc2)ccc1O (stereo not given)	0	0	0	45.4	0
Cc1ccccc1Oc1nc(-c2ccccn2)nc2ccccc12	0	0	0	48.6	0
CCOC(=O)/C(=C\c1cccc(O)c1)c1nc2sc(C)c(C)c2c(=O)[nH]1	0	0	0	47.5	162.7
CC(C)C(=O)N1CCN(c2ccc(NC(=O)c3ccc([N+](=O)[O-])o3)cc2)CC1	0	0	0	108.1	71.3
CCOc1ccc2nc3cc(NCc4ccc(OC)cc4)ccc3c(N)c2c1	0	-	0	71.4	0
CC(=O)C1=C(O)C(=O)N(c2cc(C(C)(C)C)on2)C1c1ccc(Br)cc1 (stereo not given)	0	0	0	0	-
Cc1ccc(NC(=O)c2ccc([N+](=O)[O-])o2)cc1S(=O)(=O)N1CCOCC1	0	0	0	82.4	39.6
Cc1ccc(C)c(S(=O)(=O)N2CCCCC2CCNC(=O)C(=O)NCCc2ccco2)c1 (stereo not given)	0	-	0	0	-
COc1ccc2[nH]cc(C(=O)CCl)c2c1	0	0	0	101.8	39.0
CC(=O)c1cccc(NC(=O)C(C)OC(=O)/C=C/c2cccs2)c1 (stereo not given)	-	-	0	0	-
Cc1ccc(/C=C/C(=O)N2CC(C)CC(C)C2)o1 (stereo not given)	0	0	0	68.5	0
CCc1cc(C(=O)N(C)CC(=O)N(CC(C)C)c2c(N)n(CC(C)C)c(=O)[nH]c2=O)sc1C	0	-	0	0	-
O=C(Nc1ccc(O)c2c(=O)cc(-c3cccc(Cl)c3)oc12)c1ccccc1Cl	0	0	0	52.3	46.3
COc1ccccc1Cn1c(=S)[nH]c2cc(C(=O)N3CCN(c4ccccc4OC)CC3)ccc2c1=O	0	-	0	83.6	0
COC(=O)C(NC(=O)CCc1nnc2ccc(N3CCCCC3)nn12)C(C)C (stereo not given)	0	-	0	0	-
SMILES	Bfl-1 A1 inh	CHOP inh	XBP1 UPR activ	UPR CHOP act	CHOP UPR conf
O=C(Nc1cccc(S(=O)(=O)N2CCCCC2)c1)c1ccc([N+](=O)[O-])o1	0	0	0	54.9	38.5
Cc1ccc(N(C(=O)CNC(=O)c2ccco2)C(C(=O)NCC2CCCO2)c2ccccc2)c(C)c1 (stereo not given)	0	-	0	0	-
Cc1ccnc(NCc2ccc(Cl)cc2)c1	0	-	0	0	-
O=S(=O)(Nc1cc(S(=O)(=O)N2CCOCC2)ccc1Cl)c1ccccc1	0	-	0	0	-
O=C(CSc1nc(-c2ccccc2F)nc2nc[nH]c12)Nc1c(Cl)cc(Cl)cc1Cl	0	0	0	0	-
CCOC(=O)c1c2ccc(OCC(=O)NN)cc2n2ccccc12	0	0	0	0	-
COc1cc(C(Nc2ccccn2)c2ccc3ccc(C)nc3c2O)cc(OC)c1O (stereo not given)	0	-	0	262.7	251.2
COCCn1c(SCC(=O)Nc2cccc(C)n2)nnc1-c1ccco1	0	0	0	0	-
C/C(=N\NC(=O)C(C)Oc1ccc([N+](=O)[O-])cc1)c1ccccn1 (stereo not given)	0	0	0	67.4	42.2
COc1ccc(C2CC(c3ccccc3)=NN2S(=O)(=O)c2ccccc2)cc1 (stereo not given)	0	0	0	0	-
COC(=O)c1cn(NC(=O)CCC2CCCC2)c(=O)c2ccccc12	0	0	0	0	-
NS(=O)(=O)c1cccc(NC(=O)CSc2nnc(C3CC3)n2-c2ccccc2)c1	0	-	0	0	-
